The text below walks through data of ChEMBL document CHEMBL1136761 (J Med Chem, 2003).

The structures appear in SMILES notation.

The target of experiment [1] is T1, Sodium-dependent dopamine transporter (Rattus norvegicus, UniProt P23977). Put plainly: Inhibition of [3H]dopamine uptake via rat dopamine transporter.
Experiment [2] deals with Norepinephrine transporter (Rattus norvegicus, UniProt Q9WTR4). Put plainly: Inhibition of [3H]norepinephrine uptake at the rat norepinephrine transporter.
Norepinephrine transporter, sequence (Q9WTR4 whole entry): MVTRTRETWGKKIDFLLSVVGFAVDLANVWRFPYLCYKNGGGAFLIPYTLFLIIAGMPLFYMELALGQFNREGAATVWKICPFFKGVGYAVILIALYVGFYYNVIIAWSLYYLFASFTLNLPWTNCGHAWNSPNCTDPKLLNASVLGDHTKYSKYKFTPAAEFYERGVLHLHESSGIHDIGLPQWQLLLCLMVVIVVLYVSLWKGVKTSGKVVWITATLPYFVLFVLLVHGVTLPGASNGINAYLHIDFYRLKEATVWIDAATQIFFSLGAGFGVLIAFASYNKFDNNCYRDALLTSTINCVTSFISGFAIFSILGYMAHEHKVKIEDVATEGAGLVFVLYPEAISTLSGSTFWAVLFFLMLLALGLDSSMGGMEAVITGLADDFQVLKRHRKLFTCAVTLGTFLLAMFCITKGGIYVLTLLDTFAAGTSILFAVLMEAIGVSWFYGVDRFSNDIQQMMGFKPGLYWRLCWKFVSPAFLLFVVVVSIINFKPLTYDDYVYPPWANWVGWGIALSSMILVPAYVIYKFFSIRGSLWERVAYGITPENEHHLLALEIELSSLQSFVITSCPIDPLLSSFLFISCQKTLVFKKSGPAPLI
Experiment [3] has as its target T1, Sodium-dependent dopamine transporter. Put plainly: Affinity at rat dopamine transporter using [125I]RTI-55 displacement. A digest of the protocol: (§1)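 Binding was measured by competition against [125I]RTI-55 at DAT and SERT, and affinities were reported as Ki values. The selectivity ratio is SERT Ki divided by DAT Ki. Other conditions follow a cited earlier method.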

For experiment [4], the target named is T2, Sodium-dependent serotonin transporter (Rattus norvegicus, UniProt P31652). Put plainly: Inhibition of [3H]5-HT uptake at the rat serotonin transporter.
T2 sequence (P31652 whole entry): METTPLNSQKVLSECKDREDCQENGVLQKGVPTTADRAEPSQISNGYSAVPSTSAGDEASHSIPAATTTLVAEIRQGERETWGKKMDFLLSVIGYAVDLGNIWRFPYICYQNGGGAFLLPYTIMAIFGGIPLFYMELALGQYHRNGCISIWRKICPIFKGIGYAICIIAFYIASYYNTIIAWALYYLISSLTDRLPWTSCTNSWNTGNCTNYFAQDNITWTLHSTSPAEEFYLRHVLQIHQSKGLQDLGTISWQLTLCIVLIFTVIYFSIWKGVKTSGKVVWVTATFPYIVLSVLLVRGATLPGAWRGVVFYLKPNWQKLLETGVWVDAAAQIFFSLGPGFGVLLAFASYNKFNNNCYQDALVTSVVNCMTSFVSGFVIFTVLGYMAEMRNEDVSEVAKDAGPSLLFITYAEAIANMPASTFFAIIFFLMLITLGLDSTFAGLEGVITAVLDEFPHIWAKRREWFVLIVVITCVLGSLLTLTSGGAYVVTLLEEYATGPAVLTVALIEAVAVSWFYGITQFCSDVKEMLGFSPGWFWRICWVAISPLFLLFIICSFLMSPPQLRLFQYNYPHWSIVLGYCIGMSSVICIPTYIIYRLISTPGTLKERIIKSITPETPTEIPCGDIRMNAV
The target in experiment [5] is Monoamine transporters; serotonin & dopamine (Rattus norvegicus) (UniProt P31652+P23977). The experiment in a line: Ratio between affinities at the rat dopamine and serotonin transporters. The experiment is classed as protein assay. A digest of the protocol:
as §1

The target of experiment [6] is T2, Sodium-dependent serotonin transporter. The experiment in a line: Affinity at rat serotonin transporter using [125I]RTI-55 displacement. A digest of the protocol: as §1
A short description of experiment [7]: Ratio between the inhibition of serotonin and dopamine uptake.
Experiment [8] can be described thus: Ratio between the inhibition of norepinephrine and dopamine uptake.

Monoamine transporters; serotonin & dopamine (Rattus norvegicus), sequence (P23977 whole entry, looked up): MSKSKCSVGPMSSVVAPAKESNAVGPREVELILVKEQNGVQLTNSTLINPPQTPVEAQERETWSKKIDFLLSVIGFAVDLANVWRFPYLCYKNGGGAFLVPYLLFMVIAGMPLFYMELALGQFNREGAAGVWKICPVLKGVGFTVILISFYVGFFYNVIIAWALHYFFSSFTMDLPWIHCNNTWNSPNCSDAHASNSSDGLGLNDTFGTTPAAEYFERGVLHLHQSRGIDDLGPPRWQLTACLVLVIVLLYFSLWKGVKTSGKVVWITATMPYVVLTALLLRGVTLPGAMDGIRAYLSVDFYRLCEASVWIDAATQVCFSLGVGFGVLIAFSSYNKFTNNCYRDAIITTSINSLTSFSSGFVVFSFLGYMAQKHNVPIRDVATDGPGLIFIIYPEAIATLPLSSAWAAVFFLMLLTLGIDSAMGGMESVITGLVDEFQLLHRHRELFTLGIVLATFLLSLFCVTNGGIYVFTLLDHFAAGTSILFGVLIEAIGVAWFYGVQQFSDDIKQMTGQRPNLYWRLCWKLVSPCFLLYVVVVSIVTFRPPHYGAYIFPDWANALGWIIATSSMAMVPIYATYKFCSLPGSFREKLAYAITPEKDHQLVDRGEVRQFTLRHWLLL
Monoamine transporters; serotonin & dopamine (Rattus norvegicus), sequence (P31652 whole entry, looked up): as the sequence (P31652 whole entry) above
T1 sequence (P23977 whole entry): as the sequence (P23977 whole entry, looked up) above

In the case of `Brc1ccc(CN2CCC(CCOC(c3ccccc3)c3ccccc3)CC2)cc1`, the Ki in experiment [1] amounted to 5.3 nM; in experiment [2], 534 nM; in experiment [3], 6.4 nM; in experiment [4] it was 1320 nM; in experiment [6], 988 nM. Further, the Ratio in experiment [5] is 154.

Regarding `Clc1ccc(CN2CCC(CCOC(c3ccccc3)c3ccccc3)CC2)cc1`, the Ki in experiment [3] came to 3.8 nM; in experiment [6], 531 nM. Besides, in experiment [5], the Ratio was 140.

As to `Cc1ccc(CN2CCC(CCOC(c3ccc(F)cc3)c3ccc(F)cc3)CC2)cc1`, the Ki amounted to 5.7 nM in experiment [3] and 239 nM in experiment [6]. In addition, the Ratio in experiment [5] came out at 42.

As to `COc1cccc(CN2CCC(CCOC(c3ccc(F)cc3)c3ccc(F)cc3)CC2)c1`, the Ki in experiment [3] amounted to 13.3 nM; in experiment [6], 161 nM. Moreover, in experiment [5], the Ratio came to 12.

For `Fc1ccc(C(OCCC2CCN(Cc3cccc4ccccc34)CC2)c2ccc(F)cc2)cc1`, the Ki in experiment [3] came out at 16 nM; in experiment [6], 370 nM. In addition, the Ratio in experiment [5] amounted to 23.

In the case of `Fc1ccc(C(OCCC2CCN(Cc3ccc4ccccc4c3)CC2)c2ccc(F)cc2)cc1`, the Ki in experiment [1] turned out to be 7.2 nM; in experiment [2], 93 nM; in experiment [3], 0.7 nM; in experiment [4], 227 nM; in experiment [6], 88 nM.

`Fc1ccc(CN2CCC(CCOC(c3ccccc3)c3ccccc3)CC2)cc1`: the Ki was 5.1 nM in experiment [3] and 902 nM in experiment [6]. Further, in experiment [5], the Ratio was 177.

In the case of `Fc1ccc(C(OCCC2CCN(Cc3ccc(Cl)cc3)CC2)c2ccc(F)cc2)cc1`, the values for the Ki in experiment [3] and in experiment [6] were 1.2 nM and 238 nM, respectively. Also, the Ratio in experiment [5] is 198.

Regarding `Fc1ccc(CN2CCC(CCOC(c3ccc(F)cc3)c3ccc(F)cc3)CC2)cc1`, the Ki is 3.8 nM in experiment [1]; 639 nM in experiment [2]; 2.3 nM in experiment [3]; 601 nM in experiment [4]; 245 nM in experiment [6]. In experiment [5], the Ratio is 107.

`O=[N+]([O-])c1ccc(CN2CCC(CCOC(c3ccc(F)cc3)c3ccc(F)cc3)CC2)cc1`: the Ki in experiment [1] came to 6.9 nM; in experiment [2], 231 nM; in experiment [3], 1.2 nM; in experiment [4], 1560 nM; in experiment [6] it was 387 nM. Also, in experiment [5], the Ratio came to 323.

`Fc1ccc(C(OCCC2CCN(Cc3ccc(I)cc3)CC2)c2ccc(F)cc2)cc1`: the Ki was found to be 13.6 nM in experiment [1]; 546 nM in experiment [2]; 2.1 nM in experiment [3]; 1020 nM in experiment [4]; 205 nM in experiment [6]. Besides, the Ratio in experiment [5] was found to be 98.

As for `COc1ccc(CN2CCC(CCOC(c3ccc(F)cc3)c3ccc(F)cc3)CC2)cc1`, the Ki in experiment [3] was 7.9 nM; in experiment [6], 266 nM. Also, in experiment [5], the Ratio came to 34.

Turning to `Fc1ccc(C(OCCC2CCN(Cc3ccc(C(F)(F)F)cc3)CC2)c2ccc(F)cc2)cc1`, the figures for the inhibition constant Ki in experiment [3] and in experiment [6] were 1.1 nM and 442 nM, respectively. Further, the Ratio in experiment [5] is 402.

Take `COc1ccccc1CN1CCC(CCOC(c2ccc(F)cc2)c2ccc(F)cc2)CC1`: the Ki stood at 63 nM in experiment [3] and 248 nM in experiment [6]. The Ratio in experiment [5] is 4.

Consider `Fc1ccc(C(OCCC2CCN(Cc3ccc(Br)cc3)CC2)c2ccc(F)cc2)cc1`, for which the Ki in experiment [3] turned out to be 1.1 nM; in experiment [6], 199 nM. Also, in experiment [5], the Ratio came out at 181.

Regarding `N#Cc1ccc(CN2CCC(CCOC(c3ccc(F)cc3)c3ccc(F)cc3)CC2)cc1`, the Ki in experiment [3] turned out to be 1.2 nM; in experiment [6] it was 606 nM. In addition, the Ratio in experiment [5] was 505.

Regarding `N#Cc1ccc(CN2CCC(CCOC(c3ccccc3)c3ccccc3)CC2)cc1`, the Ki is 5.7 nM in experiment [3] and 2230 nM in experiment [6]. The Ratio in experiment [5] was found to be 390.

Regarding `Ic1ccc(CN2CCC(CCOC(c3ccccc3)c3ccccc3)CC2)cc1`, the Ki in experiment [1] came out at 5.1 nM; in experiment [2], 479 nM; in experiment [3] it was 7.2 nM; in experiment [4], 2570 nM; in experiment [6], 457 nM. For the same molecule, the Ratio was 500 in experiment [7], 93 in experiment [8] and 63 in experiment [5].

In the case of `O=[N+]([O-])c1ccc(CN2CCC(CCOC(c3ccccc3)c3ccccc3)CC2)cc1`, the Ki in experiment [1] amounted to 2.7 nM; in experiment [2] it was 208 nM; in experiment [3] it was 2.5 nM; in experiment [4] it was 3580 nM; in experiment [6], 2150 nM. Further, the Ratio in experiment [5] came to 859.

In the case of `FC(F)(F)c1ccc(CN2CCC(CCOC(c3ccccc3)c3ccccc3)CC2)cc1`, the figures for the inhibition constant Ki in experiment [3] and in experiment [6] were 3.5 nM and 2270 nM, respectively. Moreover, the Ratio in experiment [5] was 648.

With `Fc1ccc(C(OCCC2CCN(Cc3ccccc3)CC2)c2ccc(F)cc2)cc1`, the figures for the Ki in experiment [3] and in experiment [6] were 9.9 nM and 171 nM, respectively. For the same molecule, the Ratio in experiment [5] amounted to 17.
